Bioassay records as filed in PubChem.
Rows were chosen to be rich in hits. Some 4.7% of all compounds tested hit in one or more screens of this group.
MC4R antag cAMP – antagonists of human melanocortin 4 receptor (MC4R) | P32245 | MC4R-expressing cells, MTII-stimulated cAMP, LANCE TR-FRET | inhibition, % at 6.5 µM | actives 0.48% (n = 360,000) | AID 540295;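 active = inhibition above its plate's cutoff, the mean of tested wells on that plate plus 3 SD, cut at about 29% in these data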;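 also: 0% = Melanotan II alone and 100% = Melanotan II plus saturating MCL0020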
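material = U2OS cells stably expressing human melanocortin 4 receptor (MC4R) | also added = Melanotan II challenge | dosing = single nominal compound dose of 6.5 µM | detection = TR-FRET with Eu-cAMP and labeled anti-cAMP, 671 nm | replication = singlicate | timing = compound 30 min, challenge 1 h, detection 1 h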
AHR act – activators of human aryl hydrocarbon receptor. P35869. activation, % at 5 µM. AHR-responsive luciferase reporter cells, luminescence. actives 2.5% (n = 320,000); in the data active = activation above about 47%;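 also: 0% = vehicle wells and 100% = reference agonist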
Target sequence (P35869 whole entry, looked up): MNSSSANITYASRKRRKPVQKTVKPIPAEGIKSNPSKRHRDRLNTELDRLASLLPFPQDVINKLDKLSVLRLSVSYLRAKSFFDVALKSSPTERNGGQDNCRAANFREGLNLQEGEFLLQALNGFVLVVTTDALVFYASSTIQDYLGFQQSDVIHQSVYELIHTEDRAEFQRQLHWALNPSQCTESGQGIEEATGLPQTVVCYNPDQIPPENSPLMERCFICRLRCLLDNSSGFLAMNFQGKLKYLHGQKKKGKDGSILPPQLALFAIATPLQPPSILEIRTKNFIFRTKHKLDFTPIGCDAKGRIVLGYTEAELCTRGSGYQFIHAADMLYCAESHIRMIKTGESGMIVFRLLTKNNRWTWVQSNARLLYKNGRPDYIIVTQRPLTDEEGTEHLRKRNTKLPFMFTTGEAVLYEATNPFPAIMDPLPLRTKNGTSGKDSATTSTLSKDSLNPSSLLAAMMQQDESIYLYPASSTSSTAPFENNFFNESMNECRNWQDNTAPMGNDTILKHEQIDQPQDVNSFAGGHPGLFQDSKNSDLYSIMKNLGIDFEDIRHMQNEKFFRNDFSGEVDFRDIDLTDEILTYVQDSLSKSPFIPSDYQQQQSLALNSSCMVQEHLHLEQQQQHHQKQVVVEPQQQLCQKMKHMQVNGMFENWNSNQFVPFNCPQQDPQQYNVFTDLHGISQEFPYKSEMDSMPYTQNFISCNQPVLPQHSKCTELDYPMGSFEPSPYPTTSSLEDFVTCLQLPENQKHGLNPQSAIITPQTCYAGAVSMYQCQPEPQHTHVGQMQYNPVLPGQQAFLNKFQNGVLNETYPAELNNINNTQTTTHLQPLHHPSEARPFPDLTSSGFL
FXN GAA850 act – increases GAA850 frataxin promoter reporter activity. HEK293 lucGAA850 FXN promoter luciferase reporter, 24 h; percent of 10 µM SAHA response. activation, % at 6 µM. actives 0.56% (n = 360,000). AID 540364;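 active = activation above the average of all compounds screened plus 3 SD, cutoff fixed separately per campaign, cut at about 7.5% in these data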;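 also: 0% = DMSO wells and 100% = 10 µM SAHA wells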
MC4R barr agon – agonists of human melanocortin 4 receptor (MC4R) beta-arrestin; activation, % at 8.9 µM; U2OS MC4R beta-arrestin complementation, luminescence; percent of melanotan II response, DMSO zero; AID 540308; actives 0.98% (n = 360,000);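 active = activation above a per-plate cutoff, the mean activation of sample wells on that plate plus 3 SD, cut at about 8% in these data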
m5-HT2A agonist – agonists of mouse serotonin 5-HT2A receptor (HTR2A) | P35363 | CHO-K1 mHTR2A beta-arrestin complementation, luminescence; percent of 30 µM serotonin response | activation, % at 7.6 µM | actives 0.66% (n = 360,000);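 active = activation above a run cutoff, the mean activation of all tested compounds plus 3 SD, cut at about 14% in these data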;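 also: 0% = plate median of compound wells and 100% = 30 µM serotonin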
* hit, by the source's call.

O=C(O)C1CSC(c2ccc(O)c([N+](=O)[O-])c2)N1 (centres undefined) was read as MC4R antag cAMP 5, FXN GAA850 act 0, MC4R barr agon -3 and m5-HT2A agonist 0.
Screening Oc1c(C=Nc2cccc3cccnc23)sc2ccccc12 returned AHR act 58*.
`COc1nc(N/N=C/c2ccc(-c3ccccc3[N+](=O)[O-])o2)nc(N2CCOCC2)n1` gave MC4R antag cAMP 6, AHR act 50*, FXN GAA850 act 4, MC4R barr agon 0 and m5-HT2A agonist -2.
For Nc1ccc(C(=O)N/N=C/c2cn(Cc3cccc(F)c3)c3ccccc23)cc1 the results were MC4R antag cAMP 9, FXN GAA850 act 0, MC4R barr agon 0 and m5-HT2A agonist -2.
Screening CCc1ccc(CNC(=O)c2ccc3nc(C4CCCCC4)oc3c2)nc1 returned MC4R antag cAMP 5, AHR act 10, FXN GAA850 act 2, MC4R barr agon -1 and m5-HT2A agonist -2.
COc1cccc(C(=O)NC(=O)Nc2cc(C)[nH]n2)c1 was read as MC4R antag cAMP -5, AHR act 51*, FXN GAA850 act 6, MC4R barr agon -1 and m5-HT2A agonist 2.
For CN(C)C(=O)c1cccc(COc2ccc(N3C(N)=NC(N)=NC3(C)C)cc2Cl)c1 the results were MC4R antag cAMP 5, FXN GAA850 act -3, MC4R barr agon 0 and m5-HT2A agonist -2.
Screening CCc1nc2ccc(C(=O)N3CCN(C(=O)c4ccco4)CC3)cn2c1N(CCC(C)C)CCN(C)C returned MC4R antag cAMP 6, FXN GAA850 act -1, MC4R barr agon -1 and m5-HT2A agonist 11.
`CCOc1ccccc1NC(=O)Nc1cccc(S(N)(=O)=O)c1` gave MC4R antag cAMP 0, AHR act 48*, FXN GAA850 act 0, MC4R barr agon -1 and m5-HT2A agonist 6.
`CCCCn1c(SCC(=O)c2ccc(OCC)cc2)nc2cc(S(N)(=O)=O)ccc21` gave MC4R antag cAMP 3, AHR act 48*, FXN GAA850 act 2, MC4R barr agon 2 and m5-HT2A agonist -4.
CCc1nc(SCC(=O)c2cccs2)c2oc3ccccc3c2n1 was read as MC4R antag cAMP -3, AHR act 57*, FXN GAA850 act 3, MC4R barr agon 0 and m5-HT2A agonist 0.
`Cc1cc(C)nc(Nc2nc(C)c3cc4c(cc3n2)OCO4)n1` gave MC4R antag cAMP -3, AHR act 49*, FXN GAA850 act 2, MC4R barr agon 0 and m5-HT2A agonist 1.
Screening C=CCNc1ncnc2c1ncn2[C@H]1CN(Cc2ccccc2)C[C@@H](COC(C)=O)O1 returned MC4R antag cAMP 5, FXN GAA850 act -1, MC4R barr agon 0 and m5-HT2A agonist 0.
Screening Cc1ccnc(NC(=O)/C=C/c2ccccc2[N+](=O)[O-])c1 returned AHR act 72*.
For CN(Cc1ccccc1)C(=O)c1[nH]cnc1C(=O)Nc1ccc(Cl)cc1 the results were MC4R antag cAMP -1, AHR act 66*, FXN GAA850 act 1, MC4R barr agon 4 and m5-HT2A agonist -10.
`FC(F)(F)c1cc(C(F)(F)F)n2nc(-c3sccc3-n3cccc3)cc2n1` gave MC4R antag cAMP 6, AHR act 10, FXN GAA850 act -1, MC4R barr agon 1 and m5-HT2A agonist 2.
Screening NC(=O)CC1Nc2cccc3cccc(c23)NC1=O (centres undefined) returned MC4R antag cAMP 3, AHR act 51*, FXN GAA850 act 2, MC4R barr agon -1 and m5-HT2A agonist 2.
`Cc1ccc(C2(c3ccc(C)cc3)CC2C(=O)Nc2ccc([N+](=O)[O-])cc2O)cc1` (centres undefined) gave MC4R antag cAMP 14, AHR act 59*, FXN GAA850 act -12, MC4R barr agon -3 and m5-HT2A agonist -10.
`O=C(CS(=O)(=O)Cc1ccccc1)c1ccccc1` gave MC4R antag cAMP -2, FXN GAA850 act 0, MC4R barr agon 0 and m5-HT2A agonist -2.
For O=C(c1ccccc1)c1cc(Cl)ccc1N1C(=O)C=CC1=O the results were MC4R antag cAMP 58*, FXN GAA850 act 4, MC4R barr agon -1 and m5-HT2A agonist -6.
